A short description of assay [1]: Antiproliferative activity against human LNCaP-LN3 cells after 72 hrs by MTS assay. It is filed as functional, cell-based. The conditions noted are these: LNCaP-LN3, 72 h. In outline: (§1)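 Cells kept in Advanced DMEM/F12 at 37 °C, 5% CO2, humidified. Seeded at 3000 cells/well, left 24 h, then given compound or vehicle in DMSO (1% DMSO final) at varying concentrations for 72 h. Viable cells read by MTS/PMS proliferation kit. Vehicle wells set to 100% proliferation. IC50 as mean ± SD of at least three separate experiments run in triplicate.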
(In general: Formazan colour is commonly taken as a measure of viable cells.)

A further assay deals with SK-BR-3. The assay is described as follows: Antiproliferative activity against human SKBR3 cells after 72 hrs by MTS assay. The conditions noted are these: SK-BR-3, 72 h. It is filed as functional, cell-based. The method in brief:
as §1

Assay [2] is described as follows: Antiproliferative activity against human PC3MM2 cells after 72 hrs by MTS assay. It is filed as functional, cell-based. The conditions noted are these: PC3MM2, 72 h. The method in brief: as §1
Assay [3] has as its target T1, Heat shock protein HSP90 (Homo sapiens) (UniProt P07900+P08238). As to the kind of experiment: Inhibition of C-terminal HSP90 in human MCF7 cells assessed as degradation of HER2 at 4.49 to 44.95 uM after 24 hrs by Western blot analysis relative to control. It is filed as cell-based. On the technique in general: Immunoblotting shows a protein as a band on a membrane.

For assay [4], the target named is T1, Heat shock protein HSP90 (Homo sapiens). As to the kind of experiment: Inhibition of C-terminal HSP90 in human MCF7 cells assessed as degradation of cyclin D1 at 4.49 to 44.95 uM after 24 hrs by Western blot analysis relative to control. It is filed as cell-based.
The next assay relates to MCF7. As to the kind of experiment: Antiproliferative activity against human MCF7 cells after 72 hrs by MTS assay. It is filed as functional, cell-based. The conditions noted are these: MCF7, 72 h. The method in brief: as §1
The target in assay [5] is T1, Heat shock protein HSP90 (Homo sapiens). The assay is described as follows: Inhibition of […] HSP90 in human MCF7 cells assessed as reduction in HSP90 expression at 4.49 to 44.95 uM after 24 hrs by Western blot analysis relative to control. It is filed as cell-based.
The target is the same in assay [6]. As to the kind of experiment: Inhibition of C-terminal HSP90 in human MCF7 cells assessed as degradation of cRAF at 4.49 to 44.95 uM after 24 hrs by Western blot analysis relative to control. It is filed as cell-based.
Assay [7] shares this target. As to the kind of experiment: Inhibition of C-terminal HSP90 in human MCF7 cells assessed as degradation of cyclin D1 at 2.945 to 29.45 uM after 24 hrs by Western blot analysis relative to control. It is filed as cell-based.
The target is the same in assay [8]. As to the kind of experiment: Inhibition of C-terminal HSP90 in human MCF7 cells assessed as degradation of HER2 at 2.945 to 29.45 uM after 24 hrs by Western blot analysis relative to control. It is filed as cell-based.
Assay [9] has the same target. The assay is described as follows: Inhibition of […] HSP90 in human MCF7 cells assessed as reduction in HSP90 expression at 2.945 to 29.45 uM after 24 hrs by Western blot analysis relative to control. It is filed as cell-based.
Assay [10] has the same target. As to the kind of experiment: Inhibition of C-terminal HSP90 in human MCF7 cells assessed as degradation of cRAF at 2.945 to 29.45 uM after 24 hrs by Western blot analysis relative to control. It is filed as cell-based.

Active and inactive are the calls of the source. The calls are words filed in the database; no cut-off is given here.

Broadly, the IC50 is the concentration that inhibits the measured activity by half. For the molecule `COc1cccc(-c2cc(C(=O)NCCc3ccc(O[C@@H]4OC(C)(C)[C@H](OC)[C@@H](O)[C@H]4O)c(C)c3-c3cccc(F)c3)ccc2OC)c1`, the concentration for half-maximal inhibition (IC50) in assay [1] was 25.1 µM; with SK-BR-3, 43.5 µM; in assay [2], more than 50 µM; in the assay on MCF7, 8.99 µM. The inhibition result in assay [3], in assay [4] and in assay [6] was “Active” in each case. Moreover, the inhibition entry in [5] was “inactive”.

On to `COc1cccc(-c2cc(C(=O)NCCc3ccc(OC4CCN(C)CC4)c(C)c3-c3cccc(F)c3)ccc2OC)c1`, for which the IC50 is more than 50 µM in [1], 21.3 µM in the assay on SK-BR-3, more than 50 µM in [2] and 17.8 µM in the assay with MCF7.

For the molecule `COc1cccc(-c2cc(C(=O)NCCc3cc(C)c(OC4CCN(C)CC4)cc3-c3cccc(F)c3)ccc2OC)c1`, the 50% inhibitory concentration (IC50) in assay [1] came out at 20.8 µM; in the assay on SK-BR-3 it was 7.81 µM; in assay [2], 13.9 µM; with MCF7, 9.14 µM.

Regarding `COc1cccc(-c2cc(C(=O)NCCc3ccc(OC4CCN(C)CC4)cc3-c3cccc(F)c3)ccc2OC)c1`, the 50% inhibitory concentration (IC50) in assay [1] was 22.5 µM; in the assay with SK-BR-3 it was 23.7 µM; in assay [2] it was 5.49 µM; in the assay with MCF7, 15.4 µM.

As for `COc1cccc(-c2cc(C(=O)NCCc3c(O)cc(O[C@@H]4OC(C)(C)[C@H](OC)[C@@H](O)[C@H]4O)cc3-c3cccc(F)c3)ccc2OC)c1`, the IC50 is more than 50 µM in assay [1], 23.5 µM with SK-BR-3, more than 50 µM in [2] and 23.8 µM in the assay on MCF7.

With `CC(C)=CCc1cc(C(=O)NCCc2c(O)cc(OC3CCN(C)CC3)cc2-c2cccc(F)c2)ccc1O`, the inhibition result in assay [7], in assay [8] and in assay [10] was “Active” each time. The half-inhibitory concentration (IC50) in assay [1] worked out at 22.8 µM; with SK-BR-3, 7.59 µM; in [2] it was 1.32 µM; with MCF7 it was 5.89 µM. For the same molecule, in assay [9], the inhibition entry was “inactive”.

In the case of `CO[C@@H]1[C@@H](O)[C@@H](O)[C@H](Oc2ccc(CCNC(C)=O)c(-c3cccc(F)c3)c2)OC1(C)C` [CEMDOMESPIB], the half-maximal inhibitory concentration (IC50) (in assay [1]; with SK-BR-3; in assay [2]; in the assay on MCF7) was more than 500 µM each time.

`CC(C)=CCc1cc(C(=O)NCCc2ccc(OC3CCN(C)CC3)c(O)c2-c2cccc(F)c2)ccc1O`: the 50% inhibitory concentration (IC50) came out at 23.1 µM in [1], 3.25 µM in the assay with SK-BR-3, 42.3 µM in assay [2] and 1.45 µM in the assay with MCF7.

In the case of `COc1cc(OC2CCN(C)CC2)cc(-c2cccc(F)c2)c1CCNC(=O)c1ccc(O)c(CC=C(C)C)c1`, the IC50 is more than 100 µM in assay [1], 8.16 µM in the assay on SK-BR-3, 1.84 µM in assay [2] and 7.86 µM in the assay with MCF7.

Turning to `COc1cccc(-c2cc(C(=O)NCCc3ccc(OC4CCN(C)CC4)c(N)c3-c3cccc(F)c3)ccc2OC)c1`, the IC50 is 22.4 µM in assay [1], 15.3 µM with SK-BR-3, 18.9 µM in assay [2] and 11.3 µM with MCF7.

For `COc1cccc(-c2cc(C(=O)NCCc3ccc(O[C@@H]4OC(C)(C)[C@H](OC)[C@@H](O)[C@H]4O)cc3-c3cccc(F)c3)ccc2OC)c1`, the IC50 in [1] was 15.9 µM; in the assay on SK-BR-3, more than 50 µM; in assay [2] it was more than 50 µM; with MCF7, more than 50 µM.

For the molecule `COc1cccc(-c2cc(C(=O)NCCc3c(OC)cc(O[C@@H]4OC(C)(C)[C@H](OC)[C@@H](O)[C@H]4O)cc3-c3cccc(F)c3)ccc2OC)c1`, the 50% inhibitory concentration (IC50) turned out to be 8.09 µM in [1], 49.4 µM with SK-BR-3, 10.6 µM in assay [2] and 44.7 µM in the assay with MCF7.

Consider `CC(C)=CCc1cc(C(=O)NCCc2cc(C)c(OC3CCN(C)CC3)cc2-c2cccc(F)c2)ccc1O`, for which the IC50 was more than 100 µM in assay [1], 15.2 µM in the assay on SK-BR-3, more than 100 µM in assay [2] and 35.6 µM in the assay with MCF7.

In the case of `COc1cccc(-c2cc(C(=O)NCCc3ccc(OC4CCN(C)CC4)c(O)c3-c3cccc(F)c3)ccc2OC)c1`, the 50% inhibitory concentration (IC50) in [1] came out at 22.4 µM; in the assay with SK-BR-3, 9.29 µM; in [2] it was 8.61 µM; with MCF7, 11.3 µM.

In the case of `COc1cccc(-c2cc(C(=O)NCCc3c(OC)cc(OC4CCN(C)CC4)cc3-c3cccc(F)c3)ccc2OC)c1`, the IC50 in assay [1] was more than 100 µM; with SK-BR-3 it was 5.72 µM; in [2], 32.1 µM; in the assay with MCF7, 8.71 µM.

As for `COc1cccc(-c2cc(C(=O)NCCc3cc(C)c(O[C@@H]4OC(C)(C)[C@H](OC)[C@@H](O)[C@H]4O)cc3-c3cccc(F)c3)ccc2OC)c1`, the concentration for half-maximal inhibition (IC50) in assay [1] was more than 100 µM; in the assay with SK-BR-3, 43.9 µM; in [2] it was more than 100 µM; with MCF7, more than 50 µM.

With `COc1cccc(-c2cc(C(=O)NCCc3c(O)cc(OC4CCN(C)CC4)cc3-c3cccc(F)c3)ccc2OC)c1`, the IC50 is 44.8 µM in [1], 15.7 µM in the assay on SK-BR-3, more than 50 µM in [2] and 12.2 µM in the assay with MCF7.

These data come from ChEMBL document CHEMBL4219037, “Modified biphenyl Hsp90 C-terminal inhibitors for the treatment of cancer” (Bioorg Med Chem Lett, 2017).
